# GSIS activator: primary screen for activators of insulin secretion dependent on glucose, INS-1E cells, GLuc reporter luminescence; activation, % at 16.6 µM; AID 743287; INS-1E GLuc reporter insulin secretion, 2-3 h; 370,000 tested, 0.61% active;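 active = lowest replicate activation of at least 40%, so every replicate reaches that level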
# Env fusion inh: HIV envelope-mediated fusion inhibition; HeLa-JRFL Env/CEM21 cell fusion, luciferase; inhibition, % at 12.3 µM; 360,000 tested, 1.1% active; AID 651610;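 active = mean replicate inhibition score of at least 50 and every replicate individually at or above 50; inconclusive = only one of the two criteria met; inactive = mean below 50 and not all replicates reaching 50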
# PAX8 reporter: lowers PAX8-driven luciferase in RMG-I cells | RMG-I TPO-luciferase reporter, SteadyGlo, 24 h | inhibition, % at 12.6 µM | 360,000 tested, 1.2% active;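 active = mean replicate inhibition at least 60% with every replicate also reaching 60%; inconclusive = only one of the two criteria is met; inactive = mean below 60% and not all replicates reaching 60%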;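 also: luciferase light reporting Pax8 driven TPO promoter activity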
# CDK5 inh: blocks human CDK5/p35 kinase activity | Recombinant CDK5/p35, ADP-Glo luminescence, 60 min | AID 488839 | inhibition, % at 10 µM | 330,000 tested, 0.01% active;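 active = highest replicate inhibition of at least 50% and at least 75% of replicates reaching 50%; inconclusive = only one of the two criteria met; inactive = both criteria failed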
# Target sequence (Q00535 whole entry, looked up): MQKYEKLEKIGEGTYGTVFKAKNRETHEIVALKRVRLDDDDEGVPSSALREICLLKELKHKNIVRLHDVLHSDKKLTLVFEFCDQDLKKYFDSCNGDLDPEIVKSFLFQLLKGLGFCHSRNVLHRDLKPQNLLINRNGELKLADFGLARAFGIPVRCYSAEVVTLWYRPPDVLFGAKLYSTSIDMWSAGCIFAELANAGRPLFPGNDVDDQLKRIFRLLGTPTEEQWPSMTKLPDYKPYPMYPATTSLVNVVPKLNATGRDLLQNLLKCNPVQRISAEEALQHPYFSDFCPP
# Target sequence (Q15078 whole entry, looked up): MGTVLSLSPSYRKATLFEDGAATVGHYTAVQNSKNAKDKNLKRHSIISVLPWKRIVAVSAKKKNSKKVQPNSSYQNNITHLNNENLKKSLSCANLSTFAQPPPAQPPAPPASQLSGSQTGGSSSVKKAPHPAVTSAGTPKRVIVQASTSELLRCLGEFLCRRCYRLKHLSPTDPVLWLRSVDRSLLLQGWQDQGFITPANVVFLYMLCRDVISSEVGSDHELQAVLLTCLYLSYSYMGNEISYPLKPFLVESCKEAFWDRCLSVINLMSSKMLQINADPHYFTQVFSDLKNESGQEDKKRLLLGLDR
# dFosB activator: mouse delta FosB homodimer activation; P13346; purified delta FosB, TAMRA-CDK5 oligo fluorescence polarization; percent of positive-control signal above neutral wells; activation, % at 25 µM; 340,000 tested, 0.99% active; AID 493131;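 active = mean activation above about 17%, with every replicate also reaching it, limit read from the data, passing the limit was not always enough; inconclusive = only one of the two conditions met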
# Cneo AK release: causes C. neoformans cell lysis; adenylate kinase release luminescence, 4 h; normalised: neutral wells 0, clomiphene wells 100; lysis activity, % at 15 µM; 360,000 tested, 0.2% active;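 active = mean lysis activity across replicates of at least 80%, whatever share of replicates individually reach that level; inactive = mean lysis activity below 80%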
#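 Test system: log-phase Cryptococcus neoformans yeast cells; Quantity: yeast cell density of 5 × 10^6 cells/mL; Buffer or medium: YPD; Doses: single compound concentration per well; Timing: 4 h at 37 °C static, read 1 h later; Measured by: AK luminescence; Read-out basis: lysis from increased AK signal; Control set: Clomiphene as positive control.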
# Numbers stand for hits; – = inactive; ? = inconclusive; · = no result given; [ ] = dose if it differs, or a comment. An excerpt weighted towards active compounds, which were near 2.9% of everything screened.
SMILES,GSIS activator,Env fusion inh,PAX8 reporter,CDK5 inh,dFosB activator,Cneo AK release
O=C(Nc1ccccc1F)N[C@@H]1CC[C@@H](CC(=O)N2CCCCC2)O[C@@H]1CO,–,–,–,·,·,–
CCC(=O)OCC(=O)N=c1sccn1Cc1ccc(C)cc1,–,–,–,–,–,–
C=CCOc1ccc(-c2nc3c(c(=O)[nH]c(=O)n3CCCC)n2C)cc1Br,51,–,–,–,–,–
O=C(c1coc2ccc(O)c(CN3CCOCC3)c12)C1CC1,·,–,·,–,–,–
O=C1Nc2ccccc2N=C(c2ccc3c(c2)OCO3)C1N(C(=O)c1ccnc2ccccc12)c1ccccc1 (configuration not stated),–,–,–,·,·,–
CNC[C@H]1Oc2cc(C#Cc3ccccc3OC)ccc2S(=O)(=O)N([C@H](C)CO)C[C@@H]1C,–,–,·,·,·,–
CCCCCn1c(=O)[nH]c2cc(C(=O)N3CCN(Cc4ccc5c(c4)OCO5)CC3)ccc2c1=O,·,67.2,–,–,–,–
Cc1ccc(C(=O)c2cc([N+](=O)[O-])ccc2N2CCOCC2)cc1,–,–,–,–,–,·
C[C@H](CO)N1C[C@H](C)[C@H](CN(C)S(=O)(=O)c2cccc(C#N)c2)OCc2ccccc2-c2c(n(C)c3ccccc23)C1=O,–,57[16.7 µM],–,·,·,–
O=[N+]([O-])c1cc(-c2n(-c3ccccn3)c3ccccc3[n+]2-c2ccccn2)ccc1Cl,–,64,–,–,–,–
CC(C)CC#Cc1cnc2c(c1)C(=O)N([C@H](C)CO)C[C@H](C)[C@@H](CN(C)S(=O)(=O)c1cn(C)cn1)O2,–,–,–,·,·,–
COc1ccccc1CNC(=O)CCNS(=O)(=O)c1ccc2[nH]c(=O)oc2c1,53,–,–,–,–,–
C[C@H](CO)N1C[C@H](C)[C@H](CN(C)C(=O)Nc2ccc3c(c2)OCO3)Oc2ncc(C#CC3(O)CCCC3)cc2C1=O,–,–,·,·,·,–
Cc1ccc(S(=O)(=O)N2CC3(O)CN(C(=O)OC(C)C)N(C(=O)OC(C)C)CC3(OC(=O)NC3CCCC3)C2)cc1 (configuration not stated),–,75,–,·,·,–
COc1ccc(CN(C)C[C@@H]2Oc3ccc(NC(=O)C4CC4)cc3C(=O)N([C@H](C)CO)C[C@H]2C)cc1,–,–,·,·,·,106
CCOCC(=O)Nc1c(C(=O)N2CCN(c3ncccn3)CC2)oc2ccccc12,–,–,–,–,–,–
CC(C)(C)n1nnnc1C(c1cccc(C#N)c1)N1CCN2CCCC2C1 (configuration not stated),–,–,·,–,–,–
O=C1[C@H](Cc2ccccc2)NCCCC[C@H](c2ccco2)N1Cc1ccccc1,–,74,–,–,–,–
Cn1c(Cc2ccccc2)nnc1SCC(=O)N1CCN(c2ccccc2)CC1,·,·,·,–,–,–
COc1ccc(C(=O)c2sc(Nc3ccccc3)nc2N)cc1,–,–,–,–,–,–
COC(=O)CN1C(=S)N(c2ccc(Cl)cc2)C(=O)C1CC(=O)Nc1ccccc1 (configuration not stated),–,–,–,–,–,·
CC(C)(COC(=O)C(c1ccccc1)c1ccccc1)CN1CCOCC1,–,80,–,–,–,·
C[C@@H]1CCCCO[C@@H](CN(C)C(=O)Nc2ccccc2)[C@H](C)CN([C@@H](C)CO)C(=O)c2cc(NC(=O)Nc3ccccc3)ccc2O1,–,–,–,·,·,–
C[C@H]1CCCCO[C@H](CN(C)C(=O)Nc2ccc(C(F)(F)F)cc2)[C@@H](C)CN([C@@H](C)CO)C(=O)c2cc(NS(=O)(=O)c3ccccc3)ccc2O1,–,78.4[16.7 µM],78.7,·,·,–
CC(C)CN1CCN(C(=O)COC(=O)c2ccc(S(C)(=O)=O)c([N+](=O)[O-])c2)CC1,138,–,112,·,·,–
SMILES,GSIS activator,Env fusion inh,PAX8 reporter,CDK5 inh,dFosB activator,Cneo AK release
Cc1nn(CC(=O)Nc2ccncc2)c(C)c1[N+](=O)[O-],–,–,–,–,–,–
CS(=O)(=O)c1ccc(C(=O)OCC(=O)NC23CC4CC(CC(C4)C2)C3)cc1[N+](=O)[O-],–,–,–,–,–,·
COc1ccc(-c2nc(CS(=O)CC(=O)NCc3ccco3)c(C)o2)cc1OC (configuration not stated),·,72.8,–,–,–,–
C[C@@H]1CCCCO[C@H](CN(C)S(C)(=O)=O)[C@H](C)CN([C@@H](C)CO)C(=O)c2cc(NC(=O)Cc3ccccc3)ccc2O1,–,–,–,·,·,·
COc1ccc(-c2ccc(SCC(=O)c3ccc(F)cc3)nn2)cc1OC,–,–,–,–,–,–
C[C@@H]1CN([C@@H](C)CO)C(=O)c2cccc(NC(=O)C3CCCCC3)c2O[C@H]1CN(C)C(=O)NC1CCCCC1,–,–,·,·,·,–
CN(C(=O)[C@H]1O[C@@H](n2cnc(C(N)=O)n2)[C@H](O)[C@@H]1O)c1ccccc1,187,–,–,·,·,·
COc1cccc(NC(=O)N2CC(=O)N3[C@H](C2)[C@@H](c2ccc(C#CC4CCCC4)cc2)[C@@H]3CO)c1,–,·,–,·,·,·
C[C@@H]1CN([C@@H](C)CO)C(=O)c2cc(NS(=O)(=O)c3cn(C)cn3)ccc2O[C@@H](C)CCCCO[C@@H]1CN(C)Cc1ccc(C(F)(F)F)cc1,–,–,·,·,·,96
COc1ccc(NC(=O)CC2C(=O)N(c3ccc(OC)cc3)C(=S)N2NC(=O)c2cccc(F)c2)cc1 (configuration not stated),–,–,–,–,–,·
CN(c1cccc(Cl)c1)S(=O)(=O)c1cccc(C(=O)Nc2nc3ccccc3[nH]2)c1,–,–,71,–,–,·
Cc1ccc(-c2cnc3cccnn23)cc1F,46,–,–,·,·,–
Cc1nn(-c2ccccc2)c(Cl)c1CN(C(=O)CCl)c1ccc(Cl)cc1,–,–,99.7,–,–,–
Oc1ccc(CN2CCCCC2)c2cccnc12,–,·,·,–,–,–
C[C@@H]1CN([C@@H](C)CO)C(=O)c2cc(NC(=O)Nc3ccc(C(F)(F)F)cc3)ccc2O[C@@H](C)CCCCO[C@@H]1CN(C)Cc1ccc(C(=O)O)cc1,–,–,–,·,·,–
C[C@H]1CN([C@@H](C)CO)C(=O)c2cc(C#CCc3ccccc3)cnc2O[C@@H]1CN(C)Cc1cccc(F)c1,–,·,·,·,·,–
CC1(C)CC(=O)C=C(c2ccc(F)cc2OCc2ccccc2)C1,–,77,–,–,–,–
CCCCCCCCCCOC(=O)Cn1c(COc2ccccc2OC)[n+](C)c2ccccc21,179,86,70,–,25,–
COc1ccc(NC(=O)CSc2nnc(NC(=O)C3CCC3)s2)cc1,–,–,–,–,–,–
COC(=O)[C@]12C[C@H](CC(=O)NCc3ccc(OC)c(OC)c3)C(=O)N(Cc3ccccc3)C1=C[C@H](C(C)(C)C)O[C@@H]2C,–,88,–,·,·,·
COc1ccc2nc3cc(Cl)ccc3c(Nc3cc(C(C)C)c(O)cc3C)c2c1,–,–,–,–,89,–

# High-throughput results deposited in PubChem BioAssay by Broad Institute.
